The values that follow come from ChEMBL document CHEMBL1133565 (J Med Chem, 2000).

The target of assay [1] is T1, Sodium-dependent dopamine transporter (Homo sapiens, UniProt Q01959). In words: Inhibition of reuptake of [3H]DA (20 nM) by dopamine transporter. The procedure, abridged:
(§1)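 Uptake used whole confluent cells: hSERT in HEK293; hDAT in C6, later HEK293. Cells were washed and scraped in PBS at 25 °C, then preincubated 10 min with drug in Krebs HEPES at 25 °C. [3H]5HT or [3H]DA was added at 20 nM final for 10 min, then filtered on 0.05% polyethylenimine-soaked filters. Six drug concentrations, each in triplicate.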

For assay [2], the target named is T1, Sodium-dependent dopamine transporter. Briefly: Binding affinity against cloned human dopamine transporter using 40-80 pM [125I]RTI. In outline:
(§2)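 Membranes from cells expressing recombinant human transporters: DAT in C6 cells, later HEK293; SERT and NET in HEK293. Cells lysed (2 mM HEPES, 1 mM EDTA), spun at 30000g, resuspended in 0.32 M sucrose, about 15 µg protein. GF/C filtration. Duplicates; IC50 converted to Ki by Cheng-Prusoff.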

The target of assay [3] is T2, Sodium-dependent noradrenaline transporter (Homo sapiens, UniProt P23975). Briefly: Binding affinity against norepinephrine cloned human transporter using 40-80 pM [125I]RTI.
Target sequence in this assay (P23975 whole entry): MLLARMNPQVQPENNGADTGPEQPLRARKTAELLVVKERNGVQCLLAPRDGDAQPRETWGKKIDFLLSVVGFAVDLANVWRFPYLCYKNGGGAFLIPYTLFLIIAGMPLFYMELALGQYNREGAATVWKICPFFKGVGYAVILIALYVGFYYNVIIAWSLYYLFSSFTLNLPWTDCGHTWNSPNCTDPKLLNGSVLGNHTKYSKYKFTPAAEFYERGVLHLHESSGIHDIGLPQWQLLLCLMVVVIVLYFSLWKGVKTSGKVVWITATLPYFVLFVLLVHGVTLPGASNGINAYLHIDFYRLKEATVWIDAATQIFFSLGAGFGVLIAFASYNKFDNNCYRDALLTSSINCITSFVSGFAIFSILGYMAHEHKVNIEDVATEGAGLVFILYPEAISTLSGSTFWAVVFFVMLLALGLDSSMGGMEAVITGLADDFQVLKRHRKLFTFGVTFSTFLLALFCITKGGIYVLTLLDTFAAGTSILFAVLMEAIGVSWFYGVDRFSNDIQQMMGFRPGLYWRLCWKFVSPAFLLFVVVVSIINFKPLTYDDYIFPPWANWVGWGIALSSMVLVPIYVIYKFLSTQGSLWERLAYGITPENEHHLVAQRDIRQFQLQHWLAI
For assay [4], the target named is T2, Sodium-dependent noradrenaline transporter. In words: Inhibition of reuptake of [3H]-NE (20 nM) by norepinephrine transporter.
Target sequence in this assay (P23975 whole entry): as above
The target of assay [5] is T3, Sodium-dependent serotonin transporter (Homo sapiens, UniProt P31645). Briefly: Binding affinity against cloned serotonin human transporter using 40-80 PM [125I]RTI. In outline:
as §2
Target sequence in this assay (P31645 whole entry): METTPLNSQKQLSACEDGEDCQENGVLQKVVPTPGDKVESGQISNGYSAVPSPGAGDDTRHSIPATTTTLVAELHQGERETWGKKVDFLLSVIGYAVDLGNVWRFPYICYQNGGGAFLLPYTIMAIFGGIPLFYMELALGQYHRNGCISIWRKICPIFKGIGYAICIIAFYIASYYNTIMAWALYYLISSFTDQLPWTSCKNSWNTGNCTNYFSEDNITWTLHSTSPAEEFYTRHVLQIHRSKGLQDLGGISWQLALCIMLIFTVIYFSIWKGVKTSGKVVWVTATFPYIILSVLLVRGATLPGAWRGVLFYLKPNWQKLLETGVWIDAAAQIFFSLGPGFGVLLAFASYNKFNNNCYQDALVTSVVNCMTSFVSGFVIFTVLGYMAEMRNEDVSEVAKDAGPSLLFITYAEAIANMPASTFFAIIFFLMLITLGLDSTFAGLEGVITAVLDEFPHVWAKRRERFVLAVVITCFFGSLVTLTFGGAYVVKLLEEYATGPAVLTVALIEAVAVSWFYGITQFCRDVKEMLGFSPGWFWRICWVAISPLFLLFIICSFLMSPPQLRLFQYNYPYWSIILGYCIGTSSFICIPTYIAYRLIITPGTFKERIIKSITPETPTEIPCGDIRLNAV

The target in assay [6] is T3, Sodium-dependent serotonin transporter. Briefly: Inhibition of reuptake of [3H]5-HT (20 nM) by serotonin transporter. In outline:
as §1
Target sequence in this assay (P31645 whole entry): as above

A further assay is filed under the species Mus musculus. In words: Effective dose on 8 hr locomotor assay in mice (value is standard error of the population of 72 independent determinations). The class given is functional. In outline: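 Groups of 8 nonhabituated male Swiss-Webster mice (Hsd:ND4, 2-3 months), dosed ip in 0.9% saline vehicle just before testing. Horizontal photobeam breaks counted in 10-min bins for 8 h from 0800 h, one mouse per chamber.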

A short description of assay [7]: Effective dose for generalization to 10 mg/kg cocaine in rat (value is standard error of the population of 88 independent determinations). It counts as functional.
In assay [8] the target is T3, Sodium-dependent serotonin transporter. In words: Ratio of serotonin uptake to serotonin binding.
Target sequence in this assay (P31645 whole entry, looked up): as the sequence (P31645 whole entry) above
Assay [9] addresses Monoamine transporters; serotonin & dopamine (Homo sapiens) (UniProt P31645+Q01959). Briefly: Ratio of inhibition of serotonin uptake to inhibition of dopamine uptake. The class given is protein assay.
Assay [10] deals with T1, Sodium-dependent dopamine transporter. Briefly: Ratio of dopamine uptake to dopamine binding.
The target of assay [11] is T2, Sodium-dependent noradrenaline transporter. Briefly: Ratio of norepinephrine uptake to norepinephrine binding.
Target sequence in this assay (P23975 whole entry, looked up): as the sequence (P23975 whole entry) above

Sequence of Monoamine transporters; serotonin & dopamine (Homo sapiens) (P31645 whole entry, looked up): as the sequence (P31645 whole entry) above
Sequence of Monoamine transporters; serotonin & dopamine (Homo sapiens) (Q01959 whole entry, looked up): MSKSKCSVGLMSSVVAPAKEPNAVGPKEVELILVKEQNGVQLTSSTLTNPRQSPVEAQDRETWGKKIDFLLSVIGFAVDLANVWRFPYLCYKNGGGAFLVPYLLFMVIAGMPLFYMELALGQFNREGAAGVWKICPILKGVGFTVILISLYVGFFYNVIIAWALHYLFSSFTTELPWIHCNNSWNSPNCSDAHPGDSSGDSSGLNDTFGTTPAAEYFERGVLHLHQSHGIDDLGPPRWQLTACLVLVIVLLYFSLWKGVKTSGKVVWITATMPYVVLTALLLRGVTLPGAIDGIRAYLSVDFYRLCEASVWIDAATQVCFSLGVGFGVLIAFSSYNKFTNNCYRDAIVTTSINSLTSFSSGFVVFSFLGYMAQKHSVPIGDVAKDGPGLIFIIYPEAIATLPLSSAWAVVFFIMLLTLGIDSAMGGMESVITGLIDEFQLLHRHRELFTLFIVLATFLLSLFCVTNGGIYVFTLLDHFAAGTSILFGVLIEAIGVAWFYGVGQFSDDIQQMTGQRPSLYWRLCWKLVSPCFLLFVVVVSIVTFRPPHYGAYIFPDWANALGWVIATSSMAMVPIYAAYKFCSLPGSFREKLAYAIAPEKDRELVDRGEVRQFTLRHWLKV
T1 sequence (Q01959 whole entry): as the sequence (Q01959 whole entry, looked up) above

As a reminder, the IC50 is the concentration that gives 50% inhibition. The Ki is a measure of affinity in units of concentration, obtained from inhibition or displacement. For orientation: ED50 means the dose that gives a 50% effect, or the effect in half of the subjects. As for `CCCN[C@@H]1C[C@@H](c2ccc(Cl)c(Cl)c2)c2ccccc21` (relative stereo), the results for the IC50 in [1], in assay [4] and in [6] were 53 nM, 130 nM and 480 nM, respectively. Besides, the inhibition constant Ki in assay [2] turned out to be 220 nM; in [3], 55 nM; in [5], 130 nM. The figures for the ED50 (in the assay filed under Mus musculus; in [7]) were 8.1 mg/kg and 2.3 mg/kg, respectively. Moreover, the Ratio was determined as 3.7 in assay [8], 9.1 in assay [9], 0.24 in assay [10] and 2.4 in assay [11].
In the case of `CN(C)[C@@H]1C[C@@H](c2ccc(Cl)c(Cl)c2)c2ccccc21.O=C(O)/C=C\C(=O)O` (relative stereo), the IC50 amounted to 200 nM in assay [1], 34 nM in [4] and 65 nM in assay [6]. Moreover, the Ki in assay [2] was 19 nM; in assay [3], 95 nM; in assay [5], 0.33 nM. Further, the ED50 in the assay filed under Mus musculus came to 2.4 mg/kg; in assay [7], 1.3 mg/kg.
Regarding `COC(=O)[C@H]1[C@@H](OC(=O)c2ccccc2)C[C@@H]2CC[C@H]1N2C` [COCAINE], the ED50 came out at 7.92 mg/kg in the assay listed under Mus musculus and 3.61 mg/kg in assay [7].
`CCCN(C)[C@@H]1C[C@@H](c2ccc(Cl)c(Cl)c2)c2ccccc21` (relative stereo): the IC50 in assay [1] is 340 nM; in [4] it was 640 nM; in assay [6], 190 nM. Also, the inhibition constant Ki in assay [2] amounted to 250 nM; in assay [3], 400 nM; in assay [5], 91 nM. The ED50 in the assay listed under Mus musculus amounted to 1.7 mg/kg; in assay [7] it was 1.5 mg/kg. Moreover, the Ratio in assay [8] was 2.1; in [9], 0.56; in assay [10] it was 1.4; in [11], 1.6.
On to `CC(C)N(C)[C@@H]1C[C@@H](c2ccc(Cl)c(Cl)c2)c2ccccc21`, for which the half-maximal inhibitory concentration (IC50) in assay [1] came out at 190 nM; in [4], 420 nM; in assay [6], 1500 nM. Further, the inhibitory constant (Ki) stood at 180 nM in [2], 260 nM in assay [3] and 44 nM in [5]. Besides, the ED50 stood at 2.9 mg/kg in the assay filed under Mus musculus and 3.3 mg/kg in assay [7]. Also, the Ratio in [8] was 34; in assay [9], 7.9; in assay [10], 1.1.
In the case of `CC(C)(C)N[C@@H]1C[C@@H](c2ccc(Cl)c(Cl)c2)c2ccccc21` (relative stereo), the IC50 in assay [1] is 370 nM; in assay [4], 310 nM; in assay [6] it was 3100 nM. Further, the Ki in [2] is 130 nM; in assay [3], 150 nM; in assay [5] it was 740 nM. The compound also displayed an ED50 in the assay filed under Mus musculus greater than 28 mg/kg. Besides, the Ratio in [8] came out at 4.2; in assay [9], 8.4; in assay [10], 2.8; in [11] it was 2.1.
